Results of several laboratories.
Target: Tyrosine-protein kinase ZAP-70 (ZAP70, Homo sapiens, UniProt P43403)
Residues used in one study (P43403 1-619): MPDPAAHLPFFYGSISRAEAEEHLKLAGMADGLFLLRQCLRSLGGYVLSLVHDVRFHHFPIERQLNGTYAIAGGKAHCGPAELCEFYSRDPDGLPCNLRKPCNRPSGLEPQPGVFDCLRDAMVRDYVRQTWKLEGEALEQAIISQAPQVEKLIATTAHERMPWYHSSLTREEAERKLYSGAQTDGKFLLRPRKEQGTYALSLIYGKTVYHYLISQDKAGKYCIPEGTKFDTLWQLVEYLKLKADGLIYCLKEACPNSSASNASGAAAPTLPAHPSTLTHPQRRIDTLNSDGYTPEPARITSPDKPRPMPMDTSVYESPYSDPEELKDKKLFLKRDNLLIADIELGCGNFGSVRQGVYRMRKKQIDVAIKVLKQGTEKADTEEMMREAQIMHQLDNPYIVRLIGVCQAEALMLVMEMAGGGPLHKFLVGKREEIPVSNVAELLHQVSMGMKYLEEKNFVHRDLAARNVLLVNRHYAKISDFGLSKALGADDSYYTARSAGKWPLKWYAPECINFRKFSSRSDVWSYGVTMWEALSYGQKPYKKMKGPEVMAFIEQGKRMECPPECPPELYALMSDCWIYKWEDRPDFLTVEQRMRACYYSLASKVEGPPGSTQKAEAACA

| SMILES | observed | technique | tested at | remaining binding [%] |
| --- | --- | --- | --- | --- |
| O=C(Nc1c[nH]nc1C(=O)NC1CCNCC1)c1cc(F)cc(F)c1 | binding | competition with immobilised ligand | 1 µM | 87 |
| CN(C)c1nccc(-c2cnc3ncccn23)n1 | binding |  | 1 µM | 90 |
| CCN1CCN(Cc2ccc(C(=O)Nc3ccc(C)c(Oc4ccc5c(c4)CC(=O)N5)c3)cc2C(F)(F)F)CC1 | binding | competition with immobilised ligand | 1 µM | 100 |
| CNCc1ccccc1-c1csc([C@@H](C)Nc2nc(C)nc3cc(OC)c(OC)cc23)c1 | cell-free assay | competition with immobilised ligand | 1 µM | 87 |
| C[C@@H]1CCN(c2nccc(-c3cnn4ncccc34)n2)C1 | binding |  | 1 µM | 75 |
| CCOC(=O)c1cc2cc(-c3cc(C(=O)NCc4ccc(C(=O)O)cc4)nn3C)ccc2[nH]1 | cell-free assay | competition with immobilised ligand | 0.1 µM | 98 |
| C[C@@H](c1ccc(-n2cnc3c(N)ncnc32)cc1)N1CCc2nn(C)c(Cc3ccccc3)c2C1=O | binding | competition with immobilised ligand | 0.1 µM | 94 |
| CN(CCCC(F)(F)F)c1nccc(-c2cnn3ncccc23)n1 | binding |  | 1 µM | 100 |
| O=C(c1ccc(Nc2ncc(Cl)c(-c3cc4ccccc4s3)n2)cc1)N1CCC(N2CCCC2)CC1 | binding | competition with immobilised ligand | 1 µM | 10 |
| COc1cnc(Nc2cccc(S(N)(=O)=O)c2)nc1N1CCN(c2ccccc2)C(=O)C1 | binding | competition with immobilised ligand | 1 µM | 43 |
| Nc1ncc2c(n1)-c1c([nH]c3ccc(C#CC4CC4)cc13)CCCC2 | binding | competition with immobilised ligand | 1 µM | 92 |
| COc1cnc(Nc2cccc(S(N)(=O)=O)c2)nc1N1CCN(c2ccccc2)CC1 | binding | competition with immobilised ligand | 1 µM | 84 |
| CN(C)c1ncnc(-c2ccc3nc(Nc4cc(CN5CCN(C(=O)CC(F)(F)F)CC5)ccn4)[nH]c3c2)c1Cl | cell-free assay | competition with immobilised ligand | 1 µM | 100 |
| N[C@H]1CCN(c2nccc(-c3cnn4ncccc34)n2)C1 | binding |  | 1 µM | 100 |
| O=C(N1CCS(=O)(=O)CC1)N1C[C@H](c2ccc(OC(F)(F)F)cc2)C[C@H](c2nc(C3CC3)no2)C1 | cell-free assay | competition with immobilised ligand | 1 µM | 90 |
| CC(C)(C)c1ccc(-c2nc(CBr)nn2-c2cccc(O)c2)cc1 | cell-free assay | competition with immobilised ligand | 10 µM | 80 |
| Cc1nc(N2CC[C@@H](O)C2)ncc1-c1cc(C(F)(F)F)cc2[nH]ncc12 | binding | competition with immobilised ligand | 1 µM | 65 |
| O=C(NCCCN1CCOCC1)c1ccc(Nc2ncc(Cl)c(-c3ccc(Cl)s3)n2)cc1 | binding | competition with immobilised ligand | 1 µM | 88 |
| CC1CCCN1c1nccc(-c2cnn3ncccc23)n1 (centres unmarked) | binding |  | 1 µM | 100 |
| Cc1cnc(Nc2ccc(C(=O)N3CCC(N4CCCC4)CC3)cc2)nc1-c1cc2ccccc2s1 | binding | competition with immobilised ligand | 1 µM | 46 |
| CS(=O)(=O)NCC[C@H](NC(=O)c1cncc2c1cnn2-c1ccc(F)cc1)c1ccnc(S(C)(=O)=O)c1 | cell-free assay | competition with immobilised ligand | 1 µM | 80 |
| F[C@@H]1CCN(c2nccc(-c3cnn4ncccc34)n2)C1 | binding |  | 1 µM | 100 |
| O=C(O)[C@@H]1[C@@H](Cn2nnc3ccccc3c2=O)CC[C@H]1C(=O)c1ccc(OCCC2CCOCC2)cc1 | cell-free assay | competition with immobilised ligand | 1 µM | 99 |
| COc1ccnn2ncc(-c3ccnc(N(C)C)n3)c12 | binding |  | 1 µM | 86 |
| COc1ccc2c(O[C@@H]3C[C@H]4C(=O)N[C@]5(C(=O)O)CC5/C=C\CCCCC[C@H](NC(=O)OC5CCCC5)C(=O)N4C3)cc(-c3csc(NC(=O)C(C)C)n3)nc2c1C (some centres unmarked) | cell-free assay | competition with immobilised ligand | 1 µM | 100 |
| C[C@@H]1CN(c2ccc3ncc(-c4ccc5[nH]nc(C6CC6)c5c4)n3n2)C[C@H](C)O1 | binding | competition with immobilised ligand | 0.5 µM | 100 |
